Measured values taken from publication PMC10173409 (Science translational medicine, 2023).
Where two headings read alike, the source gives them in different places.

Assays:
mouse corneal epithelium [1] = assay: Corneal epithelial barrier function, fluorescein staining in vivo
human MD2/TLR4 complex = assay: MD2 blocking assay; type: binding; settings: for inhibition of LPS binding to MD2/TLR4 beads (in words): 30-min preincubation, peptide 60 μM, FITC-LPS 1 μg/ml, Fig. 3A; for inhibition of LPS binding to MD2/TLR4 beads with soluble MD2: soluble MD2 1 μg/ml present during preincubation with peptide 60 μM, Fig. 3B
Outline: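 Human MD2/TLR4-conjugated latex beads incubated with test peptide (60 μM), without or with soluble MD2 (1 μg/ml). Beads washed, then incubated with FITC-LPS (1 μg/ml). Percentage of LPS⁺ beads quantified by flow cytometry. Mean ± SEM, n = 3-5 independent experiments.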

hTCEpi cells = assay: TUNEL assay of DNA fragmentation; type: cell-based, human; settings: 24-h incubation, Fig. S1B
[2] = test system: amikacin-resistant P. aeruginosa, mouse corneas; assay: Treatment of established P. aeruginosa keratitis; type: in vivo; settings: for total leukocytes, neutrophils and macrophages, P. aeruginosa treatment: 3 times daily, as early as one day post-treatment, Fig. 6C-F; for disease severity over the 3-day treatment course, P. aeruginosa: 5 μg in liposomes topical 3 times daily
Outline: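 Scarified C57BL/6J corneas (one per mouse) inoculated with amikacin-resistant P. aeruginosa (10⁵ CFU). From 24 h post-infection: test peptide in phosphatidylcholine/stearylamine/cholesterol liposomes (5 μg in 5 μl), or liposome vehicle, applied topically three times daily for 1 or 3 days. Blinded 0-16 clinical score from four opacity/epithelial features. Corneal CD45⁺ leukocytes, Ly6B.2⁺F4/80⁻ neutrophils and F4/80⁺ macrophages counted by flow cytometry.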

[3] = test system: human telomerase-immortalized corneal epithelial (hTCEpi) cells; assay: MTT cell viability; type: cell-based; settings: discussion summary
Outline: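 hTCEpi (telomerase-immortalized human corneal epithelial) cells incubated 24 h with test peptide at 200 μg/ml (0.02% w/v), with a scrambled peptide as control. Viability was read by MTT assay.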

Pseudomonas aeruginosa = settings: ref [20]; cited from earlier work
[4] = test system: cell surface/endosomal TLR3; assay: media poly; type: cell-based, mouse; settings: neutrophils, high-molecular-weight poly(I:C) 1 μg/ml added to media; Fig. 1D
Outline: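 Thioglycolate-elicited mouse peritoneal neutrophils (collected day 1, DMEM/2% FBS) were stimulated with high-molecular-weight poly(I:C) (1 μg/ml) added to medium, alone or with test peptide, at 37°C/5% CO₂. Phospho-NFκB p65⁺ and phospho-IRF3⁺ cells were quantified by intracellular flow cytometry. Mean ± SD, N = 3 replicates.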

immune cells [5] = assay: Toxic effect on immune cells; settings: discussion summary
mouse corneal epithelium [6] = assay: Corneal wound healing; type: in vivo; settings: 0.1% topical, 2.5 μg peptide three times within 24 h, 6 h and 24 h after wounding, vs saline and SC10, Fig. S1E
Outline: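 C57BL/6J mice, both sexes, 10–12 wk, anesthetised i.p. with ketamine/dexmedetomidine, reversed with atipamezole. Central 2 mm corneal epithelium removed with blade. Wounds got topical saline or test peptide (2.5 μg) three times within 24 h. Defects stained with 0.38% fluorescein immediately, 6 h and 24 h post-injury; stained area measured. One cornea per mouse.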

red blood cells = assay: Hemolysis; type: cell-based; settings: for toxic effect on blood cells: discussion summary; for hemolysis (amount of hemoglobin released): vs untreated samples, Fig. S1C
[7] = ref [20]; cited from earlier work
[8] = test system: TLR2, mouse peritoneal macrophages; assay: TLR2 endocytosis in macrophages, flow cytometry; type: cell-based; settings: peptide alone 200 μg/ml (LTA 500 ng/ml), 1 h; Fig. 4D
Outline: (§1)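 Thioglycolate-elicited C57BL/6J peritoneal neutrophils (day 1) or adherent macrophages (day 3) incubated 1 h with test peptide alone. TLR2 localisation assessed by flow cytometry as cell-surface versus intracellular staining.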

[9] = test system: amikacin-resistant P. aeruginosa keratitis isolate, mouse corneas; assay: Prophylaxis of P. aeruginosa keratitis; type: in vivo; settings: 0.1% (5 μg) topical once 30 min before infection; 24 h; P < 0.01; Fig. 5D, E
Outline: (§2)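 C57BL/6J mice (both sexes, 10-12 wk), anesthetized with ketamine/dexmedetomidine i.p. One cornea per mouse, scarified with three 26g-needle abrasions. 5 μl test peptide (0.1% in saline, 5 μg) applied once, 30 min before amikacin-resistant P. aeruginosa 10⁵ CFU or S. aureus 10⁶ CFU. At 24 h: homogenate CFU on tryptic soy agar; collagenase-digested corneas analysed by flow cytometry for CD45⁺, Ly6B.2⁺F4/80⁻ and F4/80⁺ cells. n = 8-10, two experiments.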

[10] = test system: thioglycolate-elicited mouse peritoneal neutrophils; assay: LPS/LTA-induced cytokine secretion from neutrophils, ELISA; type: cell-based; settings: for dose dependence of cytokine inhibition, neutrophils: 50, 100 or 200 μg/ml, 8 h, Fig. S2; for cytokine suppression at 24 h, neutrophils: 24 h post-ligand stimulation, Fig. S3
Outline: (§3)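 C57BL/6J mice injected i.p. with 1 ml 3% thioglycolate. Peritoneal neutrophils collected day 1 (DMEM), macrophages day 3 (RPMI, 6 h adherence), both 2% FBS, 1x10⁵ cells/well after RBC lysis. Stimulated with P. aeruginosa LPS or S. aureus LTA (500 ng/ml); test peptide (50, 100 or 200 μg/ml) added 30 min before or after. Incubated 8 or 24 h, 37°C/5% CO₂. Supernatant IL-6, TNFα, G-CSF, CXCL1, CXCL2, CXCL10 measured by ELISA.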

[11] = test system: thioglycolate-elicited mouse peritoneal macrophages; assay: LPS/LTA-induced cytokine secretion from macrophages, ELISA; type: cell-based; settings: for dose dependence of cytokine inhibition, macrophages: 50, 100 or 200 μg/ml, 8 h, Fig. S2; for cytokine suppression at 24 h, macrophages: 24 h post-ligand stimulation, Fig. S3
Outline: as §3

S. aureus, mouse corneas [12] = assay: Prophylaxis of S. aureus keratitis; type: in vivo; settings: 0.1% (5 μg) topical once 30 min before 10^6 CFU, 24 h; for bacterial burden, S. aureus prophylaxis: Fig. 5H; for immune cell infiltration, S. aureus prophylaxis: Fig. 5I, J
Outline: as §2

S. aureus, mouse corneas [13] = assay: Treatment of established S. aureus keratitis; type: in vivo; settings: for infectious load, S. aureus treatment: 5 μg in liposomes, 3 times daily, Fig. 7G
Outline: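 C57BL/6J mice, both sexes, 10–12 wk. Corneas scarified with three 26g needle abrasions, inoculated with S. aureus 10⁶ CFU. From 24 h post-infection, 5 μg test peptide in 5 μl liposome mix (phosphatidylcholine/stearylamine/cholesterol) or liposome vehicle given topically three times daily for 1 or 3 days. Blinded daily scoring of four features (0–4 each, total 0–16). Endpoint CFU from corneal homogenates plated on tryptic soy agar.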

[14] = test system: TLR2, mouse peritoneal neutrophils; assay: TLR2 endocytosis in neutrophils, flow cytometry; type: cell-based; settings: peptide alone 200 μg/ml (LTA 500 ng/ml), 1 h; Fig. 4C
Outline: as §1

MD2/TLR4 complex = assay: LPS displacement assay; type: binding, human; settings: 60 μM, 30 min; Fig. 3E
Outline: (§4)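 Beads conjugated with human MD2/TLR4 complex or TLR2 were preincubated with FITC-LPS or FITC-LTA (1 μg/ml) respectively, PBS-washed, then mixed with test peptide (60 μM). Percentage of ligand-positive beads was measured by flow cytometry. Mean ± SEM, n = 3-5 independent experiments.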

TLR2 = assay: LTA displacement assay; type: binding, human; settings: 60 μM, 30 min; Fig. 3F
Outline: as §4

bacteria = settings: high-salt media; ref [49], [50]; cited from earlier work
[15] = ref [49], [50]; cited from earlier work
Staphylococcus aureus = settings: ref [20]; cited from earlier work
[16] = ref [20]; cited from earlier work; remark: listed apart in the source
immune cells [17] = test system: immune cells

Substance	corneal barrier function, fluorescein staining (mouse corneal epithelium [1]; mouse, in vivo)	inhibition of LPS binding to MD2/TLR4 beads (in words) (human MD2/TLR4 complex)	inhibition of LPS binding to MD2/TLR4 beads with soluble MD2 (human MD2/TLR4 complex)	apoptosis (hTCEpi cells)	total leukocytes, neutrophils and macrophages, P. aeruginosa treatment ([2]; 5 μg in liposomes)	toxic effect on corneal epithelial cells [3]	barrier restoration after wounding (re-epithelialization) (mouse corneal epithelium [6])	toxic effect on blood cells (red blood cells)	hemolysis (amount of hemoglobin released) (red blood cells)	TLR2 internalization, macrophages [8]	infiltrated leukocytes, neutrophils and macrophages, P. aeruginosa prophylaxis [9]	dose dependence of cytokine inhibition, neutrophils [10]	cytokine suppression at 24 h, neutrophils [10]	dose dependence of cytokine inhibition, macrophages [11]	cytokine suppression at 24 h, macrophages [11]	bacterial burden, S. aureus prophylaxis (S. aureus, mouse corneas [12])	immune cell infiltration, S. aureus prophylaxis (S. aureus, mouse corneas [12])	infectious load, S. aureus treatment (S. aureus, mouse corneas [13])	TLR2 internalization, neutrophils [14]	disease severity over the 3-day treatment course, P. aeruginosa ([2]; Fig. 6A, B)	also measured
Benzalkonium chloride [BAK, reference compound]	–	–	–	–	–	–	–	–	–	–	–	–	–	–	–	–	–	–	–	–	corneal barrier function, fluorescein staining (mouse corneal epithelium [1]; mice, one topical application at 0.1% in saline, Fig. S1D): high degree of fluorescein penetration
GGLSSVGGGS [KAMP10]	remained stain-free	effectively inhibited subsequent LPS binding	inhibitory effect was abolished	did not induce apoptosis	substantially reduced	no detectable toxic effect	substantially accelerated	no detectable toxic effect	no difference from the baseline of untreated samples	triggered internalization of TLR2	significantly reduced	dose-dependent	effective suppression	dose-dependent	effective suppression	alleviated	alleviated	substantially reducing the infectious load	triggered internalization of TLR2	–	relative effect on disease severity, P. aeruginosa treatment ([2]; KAMP10 vs KAMP18C, 5 μg in liposomes, 1 DAT, Fig. 6A, B): effect more prominent; bactericidal mechanism, P. aeruginosa (Pseudomonas aeruginosa): perforated Pseudomonas aeruginosa membrane; p65 and IRF3 phosphorylation, media poly(I:C) [4]: inhibited p65 and IRF3 phosphorylation; toxic effect on immune cells (immune cells [5]): no detectable toxic effect; binding affinity for LPS [7]: modest binding affinity
GLSGVGSGSG [SC10, reference compound]	stain-free similarly to the SC10- or saline-treated controls	but not SC10, effectively inhibited	–	–	–	–	in contrast to saline and SC10	–	–	–	–	–	–	–	–	–	–	–	–	severity progression or lack of improvement	displacement of LPS from MD2/TLR4 beads (in words) (MD2/TLR4 complex): as opposed to SC10; displacement of LTA from TLR2 beads (in words) (TLR2): as opposed to SC10
LL-37	–	–	–	–	–	–	–	–	–	–	–	–	–	–	–	–	–	–	–	severity progression or lack of improvement	bactericidal activity of LL-37 (bacteria): characterized bactericidal activities in high-salt media; LPS- and LTA-neutralizing activity [15]: known LPS- and LTA-neutralizing activities
RAIGGGLSSVGGGSSTIK [KAMP18C]	remained stain-free	effectively inhibited subsequent LPS binding	inhibitory effect was abolished	did not induce apoptosis	substantially reduced	no detectable toxic effect	substantially accelerated	no detectable toxic effect	no difference from the baseline of untreated samples	triggered internalization of TLR2	significantly reduced	dose-dependent	effective suppression	dose-dependent	effective suppression	alleviated	alleviated	substantially reducing the infectious load	triggered internalization of TLR2	–	bactericidal mechanism, S. aureus (Staphylococcus aureus): caused major damage to the cell envelope of Staphylococcus aureus; binding affinity for LTA [16]: modest binding affinity; toxic effect on immune cells (immune cells [17]): no detectable toxic effect; relative effect on disease severity, S. aureus treatment (S. aureus, mouse corneas [13]; KAMP18C vs KAMP10, 5 μg in liposomes, Fig. 7A, B): more effective against S. aureus infection
